Data on 4 compounds can be found in publication PMC4503318 (Chemistry & biology, 2015).

Like-named read-outs stand apart in the source and are kept apart here.

Series [1] deals with Pf-like human LysRS (Homo sapiens, UniProt Q15046, P300T/Q321V/T337S). As to the kind of experiment: Thermal shift assay, Pf-like human LysRS. Format: binding. Summed up:
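Pf-like human LysRS (residues 70-584) was co-expressed in E. coli BL21(DE3) with His-tagged AIMP2/p38 1-36 and purified by Ni affinity and gel filtration. A 2× mix held 4 μM protein in Tris-HCl pH 8.0/NaCl/DTT, plus 40 μM test compound, 1 mM lysine, 40 μM ATP or 2 mM CaCl2. It sat 30 min at room temperature, then was chilled and mixed 1:1 with dye. Fluorescence was read during heating from 10 to 90 °C at 1 °C/min, averaging 8 curves. Tm was fitted by Levenberg-Marquardt. Kd was extrapolated to 25 °C, assuming 62760 J/mol binding enthalpy. Kd was not determined for negative ΔTm.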

Series [2] addresses T1, PfLysRS (Plasmodium falciparum, UniProt Q8IDJ8). As to the kind of experiment: Thermal shift assay, PfLysRS. Type of series: binding, P. falciparum.
Series [3] concerns the target HsLysRS (Homo sapiens, UniProt Q15046). As to the kind of experiment: Thermal shift assay, HsLysRS. Type of series: binding.
The test system of series [4] is human cells. Conditions: ref Hoepfner et al., 2012; cited from earlier work.
The test system of series [5] is Colletotrichum fragariae. Conditions: CP at 30 μM; ref Wang et al., 2013; cited from earlier work.
Series [6] deals with Phomopsis viticola. To be noted: CP at 30 μM; ref Wang et al., 2013; cited from earlier work.
In series [7] the test system is E. coli. To be noted: up to 100 μg/ml CP; ref Anke, 1979; cited from earlier work.
Series [8] concerns Colletotrichum acutatum. Conditions: CP at 30 μM; ref Wang et al., 2013; cited from earlier work.
Series [9] has as its system Colletotrichum gloeosporioides. To be noted: CP at 30 μM; ref Wang et al., 2013; cited from earlier work.
For series [10], the target named is T1, PfLysRS. Conditions: yeast-growth-based assay; ref Hoepfner et al., 2012; cited from earlier work.
Series [11] has as its system yeast LysRS Q324V and T340S. To be noted: Q324V and T340S mutations of yeast LysRS; ref Hoepfner et al., 2012; cited from earlier work.
For series [12], the system named is blood- and liver- stage Plasmodium falciparum parasite forms. Conditions: Plasmodium parasites compared to mammalian cells; ref Hoepfner et al., 2012; cited from earlier work.
The subject of series [13] is IleRS. Conditions: ref Hughes and Mellows, 1980; cited from earlier work.
Setting [14] is: Pf-like human LysRS, ligand alone (no lysine co-ligand for ATP/CP).
The mark [15] stands for this setting: Pf-like human LysRS, with lysine.
[16] abbreviates: HsLysRS, ligand alone (no lysine co-ligand for ATP/CP).
The mark [17] stands for this setting: PfLysRS, ligand alone (no lysine co-ligand), estimated from ΔTm, 25°C.

HsLysRS, sequence (Q15046 70-584): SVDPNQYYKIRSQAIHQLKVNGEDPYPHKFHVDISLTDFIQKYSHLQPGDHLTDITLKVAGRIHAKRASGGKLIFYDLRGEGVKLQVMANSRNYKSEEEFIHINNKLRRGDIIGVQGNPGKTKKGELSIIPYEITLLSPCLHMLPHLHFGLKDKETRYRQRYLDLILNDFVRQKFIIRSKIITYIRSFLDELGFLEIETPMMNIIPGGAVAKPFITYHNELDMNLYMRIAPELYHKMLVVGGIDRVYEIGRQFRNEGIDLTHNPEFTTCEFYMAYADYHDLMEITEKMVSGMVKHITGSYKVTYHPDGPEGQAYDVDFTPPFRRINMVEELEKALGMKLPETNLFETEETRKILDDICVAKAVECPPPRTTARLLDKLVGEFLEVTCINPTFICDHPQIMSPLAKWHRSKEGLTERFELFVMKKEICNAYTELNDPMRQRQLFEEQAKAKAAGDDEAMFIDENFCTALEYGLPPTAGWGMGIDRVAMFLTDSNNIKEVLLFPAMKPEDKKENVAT
HsLysRS, sequence (Q13155 1-36 partner limits assumed): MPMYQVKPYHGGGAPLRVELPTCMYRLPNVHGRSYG
Pf-like human LysRS, sequence (Q15046 70-584 P300T/Q321V/T337S): as the sequence (Q15046 70-584) above, with P231T, Q252V, T268S counted along it
Pf-like human LysRS, sequence (Q13155 1-36 partner limits assumed): as the sequence (Q13155 1-36 partner limits assumed) above

For orientation: ΔTm means the shift of the melting midpoint relative to a reference. Broadly, the Kd is the free concentration of one partner at which half of the binding sites on the other are occupied at equilibrium, for simple one-to-one binding. Consider `Nc1ncnc2c1ncn2[C@@H]1O[C@H](COP(=O)(O)OP(=O)(O)OP(=O)(O)O)[C@@H](O)[C@H]1O` [ATP], for which the ΔTm was -0.9 °C in series [1] (setting [14]); 0.9 °C in series [1] (setting [15]); 0.6 °C in series [2] (PfLysRS, with lysine); -0.2 °C in [3] (setting [16]); 0.9 °C in [3] (HsLysRS, with lysine). The Kd in series [1] (Pf-like human LysRS, with lysine, estimated from ΔTm, 25°C) was 2.2 µM; in [3] (HsLysRS, with lysine, estimated from ΔTm, 25°C), 2.8 µM.

In the case of `C[C@H]1CCC[C@H](C[C@H]2Cc3cc(O)cc(O)c3C(=O)O2)O1` [CP, cladosporin], the “effect on the growth of human cells” value in series [4] is “little effect”. Moreover, the inhibition of growth entry in series [5], in series [6], in series [8] and in [9] was “over 80%” each time. Besides, in [7], the “effect on growth of E. coli” value is on record as “not affected”. In addition, the “potency against PfLysRS relative to HsLysRS or yeast LysRS” value in series [10] is 1000 fold. The Kd in series [1] was 2.1 µM; in [2] (PfLysRS, K-CP (with lysine)), ~0.0024 µM; in series [2] (setting [17]), 1.5 µM; in series [2] (PfLysRS, with lysine, estimated from ΔTm, 25°C), 0.0024 µM; in series [3] it was 3.3 µM. Also, the “stabilization effect (melting temperature)” value in series [1] (Pf-like human LysRS, CP even with the presence of lysine) was < 2 °C; in series [3] (HsLysRS, CP even with the presence of lysine), < 2 °C. Also, the ΔTm in series [1] (setting [14]) is -1.1 °C; in [1] (setting [15]), 1.0 °C; in series [3] (setting [16]), -0.8 °C; in series [3] (HsLysRS, with lysine) it was 0.3 °C. Besides, the “binding affinity tighter than in HsLysRS” value in [2] (PfLysRS vs HsLysRS, with lysine) is reported as 1375 fold. Also, the “stabilization by CP together with lysine relative to CP-alone” value in series [2] (PfLysRS, 17.1 °C vs 2.4 °C) is reported as 7 fold. Also, the “stabilization effect with non-cognate amino acids” value in series [2] (PfLysRS, CP, lysine replaced with any of the other 19 non-cognate amino acids) is on record as “did not yield stabilization effect”. For the same compound, the “increase of binding affinity by the presence of lysine” value in [2] (PfLysRS, Kd with lysine vs no lysine) is 625 fold. Also, the ΔTm at 40 µM in [2] (read-out: ΔTm) worked out at 2.4 °C. In addition, the “increase of sensitivity for CP inhibition” value in [11] is 40 fold. For the same compound, the “selectivity index (IC50/CC50)” value in series [12] is reported as > 111.

With `NCCCC[C@H](N)C(=O)O` [Lysine, L-lysine], the ΔTm in [1] (setting [14]) was -0.2 °C; in [3] it was 0.1 °C. The Kd in series [2] (setting [17]) is 34.1 µM; in [3] it was 84.9 µM. For the same compound, in [2] (read-out: ΔTm), the ΔTm at 1000 µM worked out at 2.7 °C.

Consider `C/C(=C\C(=O)OCCCCCCCCC(=O)O)C[C@@H]1OC[C@H](C[C@@H]2O[C@H]2[C@@H](C)[C@H](C)O)[C@@H](O)[C@H]1O` [mupirocin], for which the “selectivity for pathogenic over mammalian IleRS” value in series [13] is given as “about 8000 fold”.
